Phagocyt inh: inhibitors of macrophage phagocytosis. AID 1029. 110,000 compounds, 0.07% hits. J774A.1 macrophage IgG-bead phagocytosis, imaging. inhibition, % at 5 µM;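 active means inhibition above the mean of the plate negative controls plus 5 SD, cut at about 13% in these data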;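 further: phagocytic index as fraction of beads internalized from green versus red external bead signal; plate controls were DMSO negative control for no effect and cytochalasin-D positive control for full effect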
Rev-RRE block: HIV Rev-RRE protein-RNA interaction inhibition | inhibition, % at 8 µM | 97,000 compounds, 0.79% hits | Rev peptide-RRE RNA binding, FRET | P05866;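 active means inhibition above the screen-wide mean plus 3 SD, cut at about 35% in these data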;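 further: 0% = median DMSO wells and 100% = median Neomycin B control wells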
Target sequence (P05866 whole entry, looked up): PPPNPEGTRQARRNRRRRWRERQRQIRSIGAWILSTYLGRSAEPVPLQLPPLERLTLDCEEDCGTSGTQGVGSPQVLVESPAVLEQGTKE
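Test system – labelled RRE RNA duplex and labelled Rev peptide · Reagent – labelled Rev peptide · Doses – one concentration, 8 µM nominal · Incubation – 5 + 15 min at 25 °C · Signal – FRET fluorescence readout · Read-out basis – % inhibition of FRET ratio versus controls · Control set – DMSO wells as 0% and neomycin B wells as 100% inhibition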
Cav32 inh: human Cav3.2 channel inhibition, primary screen; B-score at 10 µM; O95180; 100,000 compounds, 4% hits; Cav3.2-expressing cells, Fluo-4 calcium fluorescence FDSS; hits give low values;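 active means single-dose well whose peak fluorescence ratio is a statistical outlier from its plate by either plate-standardised score or position-corrected B-score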
Measles CPE: protection of cells from measles virus; Measles virus-infected cells, CPE protection, absorbance; protection (pct of control), % at 4 µM; 140,000 compounds, 1.5% hits; AID 841; in the data active means protection mostly above about 24%, no sharp cut-off; inactive means mostly below about 26%
PTK2B oligo ant: blocks oligomerization of human Pyk2 in cells. z-score (the deposit names both 25 µM and 10 µM). AID 1347419. Q14289. 99,000 compounds, 0.83% hits. Q293 cells, Pyk2 FERM NanoBiT luminescence; hits give low values;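 active means Z-score of -3 or lower, scaled per plate to the spread of control and sample wells; inactive means z-score above -3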;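 further: negative z-score means lost luminescence so less FERM oligomerization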
DAT uptake mod: modulates human dopamine transporter uptake under cocaine; LLC-PK1 hDAT cells, [14C]-dopamine uptake with cocaine IC80; actives deviate in either direction; B-score at 10 µM; 110,000 compounds, 1.3% hits; Q01959;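 active means Z score or B-score, a plate-position-corrected score, falls beyond the plate's 99.7% confidence bounds, in either direction; inactive means both scores lie inside the 99.7% bounds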;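 further: scored against the spread of the other compound wells on the same plate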
* hit, by the source's call; . = not tested or not shown; [ ] = remark or other dose. Shown are actives, neighbours in structure and some others; about 5.9% of the full set was active somewhere.

SMILES	Phagocyt inh	Rev-RRE block	Cav32 inh	Measles CPE	PTK2B oligo ant	DAT uptake mod
Cc1oc(-c2cccc(Cl)c2)nc1CN1CCC(C(=O)NCc2ccco2)CC1	-2	6	-4.3*	.	0.36	-1.4
CCOC(=O)/C=c1\s/c(=C\c2c(OC)ccc3ccccc23)c(=O)n1CC(=O)NCC1CCCO1 (configuration not stated)	-1	20	-5.7*	3	-2.5	-0.01
O=C(Nc1cccc(F)c1)N1CC=C(c2ccc(Cl)cc2)CC1	2	15	-7.4*	8	-0.24	0.19
OC(c1ccccc1)(c1ccc(F)cc1)C(c1ccccc1)N1CCOCC1 (configuration not stated)	.	7	-2.8*	2	-1.1	-1.9
CC1=C(OC(=O)c2ccccc2)C(C)(C)C(c2ccc(Br)cc2)OC1=O (configuration not stated)	0	16	-7.1*	12	-1.6	0.66
Cc1ccccc1OCC(=O)Nc1cccc(NC(=O)c2ccco2)c1	.	11	-1.3	7	1.2	0.1
Cc1ccc(N2C(=O)c3ccccc3NC2C(C)Cc2ccc3c(c2)OCO3)cc1 (configuration not stated)	.	4	-4.3*	4	-2.2	1.6
Cc1ccc(C)c(NC(=O)CSc2nnc(-c3ccccc3C)o2)c1	0	15	-5.5*	.	0.48	0.1
O=c1[nH]c(Nc2nc3ccccc3o2)nc2c1CCCC2	-1	12	1.1	6	-3.3*	0.6
NC(=O)c1cc(Cc2ccccc2)sc1NC(=O)c1ccco1	0	.	0.8	13	-3.1*	-0.72
CCN(CC)c1ccc(C2NCC(c3ccc([N+](=O)[O-])cc3)O2)cc1 (configuration not stated)	.	7	1.9	3	-3.2*	-0.86
CCOC(=O)c1c(NC(=O)c2cccs2)sc2c1CCCC2	.	7	-0.043	9	-0.76	-0.22
CSCc1nnc(NC(=O)c2ccc(S(=O)(=O)N(CC(C)C)CC(C)C)cc2)o1	3	11	-6*	7	.	0.12
COc1ccc(/C=N/NC(=O)c2cccc([N+](=O)[O-])c2)cc1OC(=O)c1ccccc1	.	9	-0.92	2	0.14	-0.033
O=C(CSc1nc2ccccc2s1)N1CCN(C(=O)c2ccco2)CC1	1	1	0.59	15	-0.04	0.93
O=S(=O)(Nc1nc2ccccc2nc1Nc1ccc(N2CCOCC2)cc1)c1cc(Cl)ccc1Cl	-7	.	.	16	.	.
CCc1c(C)c2cc(Cl)c(O)c(CN3CCCCC3)c2oc1=O	-1	4	0.06	6	1.1	-0.51
COc1ccc(N(CC(O)Cn2cnc3ccccc32)S(=O)(=O)c2ccc(C)cc2)cc1 (configuration not stated)	-13	.	.	2	.	.
COc1ccc(OC)c(C(=O)c2coc3ccc(OC(C)=O)cc23)c1	-4	.	.	8	.	.
O=C(NNC(=S)Nc1ccc(Cl)cc1Cl)C1CC1	-2	.	.	12	.	.
Cc1cccc(-n2nnnc2SCC(=O)c2cc(C)n(CC3CCCO3)c2C)c1 (configuration not stated)	0	.	-5.4*	48	-0.94	0.32
Cc1ccccc1Cn1nc(C)c(NC(=O)c2noc3c2CCc2ccccc2-3)c1C	0	-2	-6.9*	17	.	1.1
COC(=O)c1ccccc1N1C(=O)C2C(C1=O)[C@H]1C=C[C@@H]2C1 (some centres not stated)	-2	9	-0.041	101*	0.38	0.63
C=C(C)C(=O)Nc1cccc(C2=NOC3(C2)C[C@@H](C(N)=O)N(C(=O)[C@H]2CCC(=O)N2)C3)c1 (some centres not stated)	.	.	0.011	.	.	0.96
Cc1cc(C)c(-n2nnnc2SC(C)C)c(C)c1	-4	.	.	4	.	.
SMILES	Phagocyt inh	Rev-RRE block	Cav32 inh	Measles CPE	PTK2B oligo ant	DAT uptake mod
CCN(CC)C(=S)Nc1ccc(Cl)c(Cl)c1	4	.	.	9	.	.
C=CCn1c(C)c(C(C)=O)c(N2CCN(c3ccccc3)CC2)nc1=S	6	82*[fluorescence artefact?]	-1.6	3	0.69	0.49
COc1ccc(OC)c(S(=O)(=O)N2CCC(C(=O)Nc3ccc(C)c(C)c3)CC2)c1	.	11	-7.2*	7	-2.5	0.48
CCOC(=O)c1c(C)nc2sc3c(c2c1-c1ccc(OC)cc1)NC(c1ccc(OC)cc1)NC3=O (configuration not stated)	.	2	-0.22	6	1.5	-0.14
CCOc1nc(NCc2ccco2)nc(Nc2ccc(OC)cc2)n1	0	6	-1.9	4	-2.5	0.6
Cc1cccc(C)c1-n1c(C)cc(/C=C2\NC(=O)NC2=O)c1C	.	6	-6.8*	15	-0.55	0.5
O=S(Cc1cc(Oc2ccccc2)nc(-c2ccccc2)n1)c1ccccc1 (configuration not stated)	.	13	-6.6*	5	-2.1	-0.71
CC1CCCN(S(=O)(=O)c2ccc(C(=O)Nc3nnc(-c4ccccc4Cl)o3)cc2)C1 (configuration not stated)	-1	11	-7.3*	2	-3.8*	-0.51
CCc1cccc(NC(=O)CCSCCC(=O)Nc2cccc(CC)c2)c1	1	11	-7.5*	30	0.12	0.42
O=c1[nH]c(CN2CCN(Cc3ccc4c(c3)OCO4)CC2)nc2ccccc12	.	-7	-0.29	7	0.19	-0.23
CCOc1ccc2c(c1)-c1c(ssc1=S)C(C)(C)N2	-1	-5	-2.4	23	-0.4	0.2
CC1(C)Oc2ccccc2OC1(O)c1ccc2ccccc2n1 (configuration not stated)	-3	.	.	6	.	.
Cc1ccc(-c2nnc(N3CCN(C(=O)CN4C(=O)c5ccccc5C4=O)CC3)c3ccccc23)cc1	.	5	0.041	.	1.2	0.31
CCN(CC)C(=O)Oc1ccc2c(=O)c(-c3ccc(OC)cc3)c(C)oc2c1	3	3	-0.61	15	-1.4	3.2*
O=C(CN1N=C(c2ccc(Cl)cc2)CCC1=O)NCc1cccnc1	-8	.	.	17	.	.
O=C(Nc1nnc(-c2ccc3c(c2)CCCC3)o1)c1ccc(Cl)cc1Cl	0	-1	-3.2*	10	.	0.0036
Cc1ccccc1CN1CCN(CC(=O)NCc2ccccc2)C1=O	4	2	0.79	4	2.2	-1.2
Cc1[nH][nH]c(=O)c1C(c1c(C)[nH][nH]c1=O)c1cn(Cc2ccccc2Cl)c2ccccc12	-1	.	.	3	.	.
CCCCCCCCNc1nc(Cl)nc(NCc2ccco2)n1	-10	.	.	3	.	.
CC(C)(C)NC(=O)COC(=O)c1cc(S(=O)(=O)N2CCCCC2)ccc1N1CCOCC1	0	11	0.51	3	1.5	0.047
O=C(NC1CC1)C1=C[C@@H](C2CCCCC2)C[C@@H](OCCCCO)O1	.	.	1.9	.	.	-0.093
COc1cc([N+](=O)[O-])c2ncsc2c1	-1	.	.	17*	.	.
CCC(=O)Nc1nnc(SCC(=O)c2ccc3c(c2)Cc2ccccc2-3)s1	.	4	-0.34	8	0.46	-0.11
CCCCNc1nc2ccccc2[nH]1	-1	6	1.1	20	0.55	-0.046
O=c1cc(-c2ccccc2)nc2nc(SCc3ccccc3)[nH]n12	0	0	-4.6*	13	-0.31	1.6
CC(Oc1c(Cl)cccc1Cl)C1=NCCN1 (configuration not stated)	.	.	-0.32	.	.	0.55

High-throughput results as filed in PubChem.
